According to ChEMBL document CHEMBL1143542, “Structure-activity relationships of bivalent aminoglycosides and evaluation of their microbiological activities” (2005):
≈ marks a conversion by molar mass, not a printed value.

Tests used:
Pseudomonas aeruginosa [1] = assay: In vitro minimum inhibitory concentration against Pseudomonas aeruginosa ATCC 27853; assay type: functional
In short: (§1)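 Broth microdilution following CLSI M100-S12. Stocks were 10 mg/mL in water, diluted in Mueller–Hinton broth to a top level of 128, then serially 2-fold in plates. Bacteria in cation-adjusted Mueller–Hinton broth were mixed 1:1 with drug and incubated 16–20 h at 35 °C. MIC was the lowest concentration with no visible growth. Run in duplicate with no-antibiotic and no-inoculum (sterility) controls.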

Pseudomonas aeruginosa [2] = assay: Minimum inhibitory concentration against Pseudomonas aeruginosa PAE_NUH24; assay type: functional; in short: as §1
Pseudomonas aeruginosa [3] = assay: Minimum inhibitory concentration against Pseudomonas aeruginosa PAE_NUH23; assay type: functional; in short: as §1
Pseudomonas aeruginosa [4] = assay: Minimum inhibitory concentration against Pseudomonas aeruginosa PAE_NUH25; assay type: functional; in short: as §1
Pseudomonas aeruginosa [5] = assay: Minimum inhibitory concentration against Pseudomonas aeruginosa PAE_NUH03; assay type: functional; in short: as §1
Pseudomonas aeruginosa [6] = assay: Minimum inhibitory concentration against Pseudomonas aeruginosa PAE_NUH18; assay type: functional; in short: as §1
Pseudomonas aeruginosa [7] = assay: Minimum inhibitory concentration against Pseudomonas aeruginosa PAE_NUH17; assay type: functional; in short: as §1
Pseudomonas aeruginosa [8] = assay: Minimum inhibitory concentration against Pseudomonas aeruginosa PAE_NUH06; assay type: functional; in short: as §1
Pseudomonas aeruginosa [9] = assay: Minimum inhibitory concentration against Pseudomonas aeruginosa PAE_NUH22; assay type: functional; in short: as §1
Pseudomonas aeruginosa [10] = assay: Minimum inhibitory concentration against Pseudomonas aeruginosa PAE_NUH04; assay type: functional; in short: as §1
Pseudomonas aeruginosa [11] = assay: In vitro minimum inhibitory concentration against Pseudomonas aeruginosa PAO-1; assay type: functional; in short: as §1
Enterococcus faecalis = assay: In vitro minimum inhibitory concentration against Enterococcus faecalis 29212; assay type: functional; in short: as §1
Staphylococcus aureus [12] = assay: In vitro minimum inhibitory concentration against Staphylococcus aureus ATCC 29213; assay type: functional; in short: as §1
Pseudomonas aeruginosa [13] = assay: Minimum inhibitory concentration against Pseudomonas aeruginosa PAE_NUH05; assay type: functional; in short: as §1
Pseudomonas aeruginosa [14] = assay: Minimum inhibitory concentration against Pseudomonas aeruginosa PAE_NUH21; assay type: functional; in short: as §1
Pseudomonas aeruginosa [15] = assay: Minimum inhibitory concentration against Pseudomonas aeruginosa PAE_NUH20; assay type: functional; in short: as §1
Escherichia coli = assay: In vitro minimum inhibitory concentration against Escherichia coli ATCC 25922; assay type: functional; in short: as §1
Staphylococcus aureus [16] = assay: In vitro minimum inhibitory concentration against Staphylococcus aureus MRSA 3359; assay type: functional; in short: as §1
Pseudomonas aeruginosa [17] = assay: Minimum inhibitory concentration against Pseudomonas aeruginosa PAE_NUH19; assay type: functional; in short: as §1
Pseudomonas aeruginosa [18] = assay: Minimum inhibitory concentration against Pseudomonas aeruginosa ATCC 27853; assay type: functional; in short: as §1
Pseudomonas aeruginosa [19] = assay: Minimum inhibitory concentration against Pseudomonas aeruginosa PAE_NUH01; assay type: functional; in short: as §1
Pseudomonas aeruginosa [20] = assay: Minimum inhibitory concentration against Pseudomonas aeruginosa PAE_NUH02; assay type: functional; in short: as §1
Pseudomonas aeruginosa [21] = assay: Minimum inhibitory concentration against Pseudomonas aeruginosa PAE_NUH07; assay type: functional; in short: as §1
Pseudomonas aeruginosa [22] = assay: Susceptibility testing against Pseudomonas aeruginosa ATCC 27853; S=Susceptible; assay type: functional, organism-based
In short: (§2)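 Disk diffusion susceptibility profiling against a panel of empirically used antipseudomonal antibiotics. Each strain was categorised as susceptible (S) or intermediate (I).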

Pseudomonas aeruginosa [23] = assay: Susceptibility testing against Pseudomonas aeruginosa PAE_NUH24; S=Susceptible; assay type: functional, organism-based; in short: as §2
Pseudomonas aeruginosa [24] = assay: Susceptibility testing against Pseudomonas aeruginosa PAE_NUH01; S=Susceptible; assay type: functional, organism-based; in short: as §2
Pseudomonas aeruginosa [25] = assay: Susceptibility testing against Pseudomonas aeruginosa PAE_NUH03; S=Susceptible; assay type: functional, organism-based; in short: as §2
Pseudomonas aeruginosa [26] = assay: Susceptibility testing against Pseudomonas aeruginosa PAE_NUH20; S=Susceptible; assay type: functional, organism-based; in short: as §2
Pseudomonas aeruginosa [27] = assay: Susceptibility testing against Pseudomonas aeruginosa PAE_NUH07; S=Susceptible; assay type: functional, organism-based; in short: as §2
Pseudomonas aeruginosa [28] = assay: Susceptibility testing against Pseudomonas aeruginosa PAE_NUH17; S=Susceptible; assay type: functional, organism-based; in short: as §2
Pseudomonas aeruginosa [29] = assay: Susceptibility testing against Pseudomonas aeruginosa PAE_NUH05; S=Susceptible; assay type: functional, organism-based; in short: as §2
Pseudomonas aeruginosa [30] = assay: Susceptibility testing against Pseudomonas aeruginosa PAE_NUH21; S=Susceptible; assay type: functional, organism-based; in short: as §2
Pseudomonas aeruginosa [31] = assay: Susceptibility testing against Pseudomonas aeruginosa PAE_NUH22; S=Susceptible; assay type: functional, organism-based; in short: as §2
Pseudomonas aeruginosa [32] = assay: Susceptibility testing against Pseudomonas aeruginosa PAE_NUH06; S=Susceptible; assay type: functional, organism-based; in short: as §2
Pseudomonas aeruginosa [33] = assay: Susceptibility testing against Pseudomonas aeruginosa PAE_NUH02; S=Susceptible; assay type: functional, organism-based; in short: as §2
Pseudomonas aeruginosa [34] = assay: Susceptibility testing against Pseudomonas aeruginosa PAE_NUH04; S=Susceptible; assay type: functional, organism-based; in short: as §2
Pseudomonas aeruginosa [35] = assay: Susceptibility testing against Pseudomonas aeruginosa PAE_NUH25; S=Susceptible; assay type: functional, organism-based; in short: as §2
Pseudomonas aeruginosa [36] = assay: Susceptibility testing against Pseudomonas aeruginosa PAE_NUH19; S=Susceptible; assay type: functional, organism-based; in short: as §2
Pseudomonas aeruginosa [37] = assay: Susceptibility testing against Pseudomonas aeruginosa PAE_NUH23; S=Susceptible; assay type: functional, organism-based; in short: as §2
Pseudomonas aeruginosa [38] = assay: Susceptibility testing against Pseudomonas aeruginosa PAE_NUH18; S=Susceptible; assay type: functional, organism-based; in short: as §2

## CN(CCCCN(C)C[C@@H](O)CO[C@@H]1[C@@H](O)[C@H](N)C[C@H](N)[C@H]1O[C@H]1O[C@H](CN)[C@@H](O)[C@H](O)[C@H]1N)C[C@@H](O)CO[C@@H]1[C@@H](O)[C@H](N)C[C@H](N)[C@H]1O[C@H]1O[C@H](CN)[C@@H](O)[C@H](O)[C@H]1N
Pseudomonas aeruginosa [1]
  MIC: 8 µg/mL (≈ 9.16 µM)
Pseudomonas aeruginosa [2]
  MIC: 32 µg/mL (≈ 36.7 µM)
Pseudomonas aeruginosa [3]
  MIC: > 32 µg/mL
Pseudomonas aeruginosa [4]
  MIC: 8 µg/mL (≈ 9.16 µM)
Pseudomonas aeruginosa [5]
  MIC: 6.3 µg/mL (≈ 7.22 µM)
Pseudomonas aeruginosa [6]
  MIC: 16 µg/mL (≈ 18.3 µM)
Pseudomonas aeruginosa [7]
  MIC: > 32 µg/mL
Pseudomonas aeruginosa [8]
  MIC: 12.5 µg/mL (≈ 14.3 µM)
Pseudomonas aeruginosa [9]
  MIC: 8 µg/mL (≈ 9.16 µM)
Pseudomonas aeruginosa [10]
  MIC: 6.3 µg/mL (≈ 7.22 µM)
Pseudomonas aeruginosa [11]
  MIC: 8 µg/mL (≈ 9.16 µM)
Enterococcus faecalis
  MIC: > 50 µg/mL
Staphylococcus aureus [12]
  MIC: 1 µg/mL (≈ 1.15 µM)
Pseudomonas aeruginosa [13]
  MIC: 6.3 µg/mL (≈ 7.22 µM)
Pseudomonas aeruginosa [14]
  MIC: 16 µg/mL (≈ 18.3 µM)
Pseudomonas aeruginosa [15]
  MIC: 16 µg/mL (≈ 18.3 µM)
Escherichia coli
  MIC: 4 µg/mL (≈ 4.58 µM)
Staphylococcus aureus [16]
  MIC: 16 µg/mL (≈ 18.3 µM)
Pseudomonas aeruginosa [17]
  MIC: 16 µg/mL (≈ 18.3 µM)
Pseudomonas aeruginosa [18]
  MIC: 8 µg/mL (≈ 9.16 µM)
Pseudomonas aeruginosa [19]
  MIC: 12.5 µg/mL (≈ 14.3 µM)
Pseudomonas aeruginosa [20]
  MIC: 6.3 µg/mL (≈ 7.22 µM)
Pseudomonas aeruginosa [21]
  MIC: 6.3 µg/mL (≈ 7.22 µM)

## CC(O)[C@H]1C(=O)N2C(C(=O)O)=C(SCCNC=N)C[C@H]12 (single isomer, unassigned)
Pseudomonas aeruginosa [22]
  Activity: Susceptible
Pseudomonas aeruginosa [23]
  Activity: Susceptible
Pseudomonas aeruginosa [24]
  Activity: Susceptible
Pseudomonas aeruginosa [25]
  Activity: Susceptible
Pseudomonas aeruginosa [26]
  Activity: Susceptible
Pseudomonas aeruginosa [27]
  Activity: Susceptible
Pseudomonas aeruginosa [28]
  Activity: Susceptible
Pseudomonas aeruginosa [29]
  Activity: Susceptible
Pseudomonas aeruginosa [30]
  Activity: Susceptible
Pseudomonas aeruginosa [31]
  Activity: Susceptible
Pseudomonas aeruginosa [32]
  Activity: Susceptible
Pseudomonas aeruginosa [33]
  Activity: Susceptible
Pseudomonas aeruginosa [34]
  Activity: Susceptible
Pseudomonas aeruginosa [35]
  Activity: Susceptible
Pseudomonas aeruginosa [36]
  Activity: Susceptible
Pseudomonas aeruginosa [37]
  Activity: Susceptible
Pseudomonas aeruginosa [38]
  Activity: Susceptible
